Source: PubChem BioAssay
Lmaj promast: Leishmania major promastigote growth inhibition; Leishmania major promastigotes, resazurin fluorescence viability; inhibition, % at 10 µM; actives 9% (n = 200,000); AID 1063; in the data active = inhibition above about 50%;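 note: promastigotes grown with compound for 44 hours at 28 °C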
MT stabilize HCS: stabilizes microtubules in HeLa cells; AID 2205; % tubulin-high responders, % at 10 µM; actives 0.83% (n = 200,000); HeLa tubulin immunostaining HCS, 24 h; share of cells brighter than vehicle mean+2SD;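 active = plate Z-score above 3 for both tubulin-high and condensed-nucleus cell shares, with cell loss under 80%, at 10 µM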;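 note: anti alpha tubulin signal scored within the nucleus-defined area of each cell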
Dynein cargo inh: dynein cargo transport inhibition; z-score, hits read low; actives 0.47% (n = 220,000); 3617.4 mouse cells, GR-EGFP nuclear translocation imaging; test concentration mostly 20 µM; stimulated with dexamethasone, 1 µM; active compounds read low;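 active = plate z-score of nuclear minus cytoplasmic receptor signal below a set negative limit, without overly bright fluorescence or cell loss, cut at about -3.5 in these data, passing the limit was not always enough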;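 note: z-score of nuclear minus cytoplasmic ring GR-EGFP intensity difference per well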
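Buffer or medium – tet-free medium with charcoal-stripped serum · Signal – automated 10x imaging of fixed Hoechst-stained cells · Also added – dexamethasone agonist, 1.0 µM final, for 30 min · Incubation – induction 48 h, compound 1 h, agonist 30 min · Read-out – GR-EGFP nuclear translocation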
CHOP inhibitor: blocks CHOP induction under ER stress. CHO-K1 CHOP-promoter luciferase, tunicamycin-induced, 15-18 h. inhibition, % at 10 µM. actives 3.8% (n = 220,000). AID 2732;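 active = compounds that reduced the stress-induced luciferase reporter signal by more than about 70% of percent inhibition, limit read from the data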
Autophagy mod: autophagy modulation, high-content screen; MEF GFP-LC3 puncta imaging; test concentration mostly 10 µM; calls only at 10 µM (by protocol); actives 0.98% (n = 190,000);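 active = percentage of spot-positive cells more than 3 SD above its plate mean, without a fluorescence outlier flag or 80% toxicity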
bCat nuc transl: modulators of beta-catenin nuclear translocation; HeLa beta-catenin nuclear translocation, immunofluorescence imaging; nuclear translocation activity, % at 5 µM; actives 0.3% (n = 190,000);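 active = nuclear translocation activity above 50% at 5 µM, with a well cell count of 50 or more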;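 note: per-cell ratio of nuclear to cytoplasmic median beta-catenin stain intensity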
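Assay system: human HeLa cells, native beta-catenin; doses: 5 µM primary, 0.02–20 µM confirmation; incubation: compound treatment 24 h, 37°C, 5% CO2; technique: fluorescence imaging of beta-catenin antibody stain plus DAPI; measure: % activation, nuclear-to-cytoplasmic median beta-catenin signal ratio per cell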
Lmaj promast 1uM: L. major promastigote growth inhibition, 1 uM repeat. resazurin fluorescence, 48 h. actives 13% (n = 1,100). shares compounds with Lmaj promast. inhibition, % at 1 µM;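 active = inhibition above about 50% in both repeat tests, limit read from the data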
Hits are given with their value; - = inactive; ? = inconclusive; . = not tested or not shown; + = active, no number. This is a sample that favours compounds with a hit; in the whole collection about 12% have one here.

SMILES	Lmaj promast	MT stabilize HCS	Dynein cargo inh	CHOP inhibitor	Autophagy mod	bCat nuc transl	Lmaj promast 1uM
CC1(C)CC(=O)c2cc(C(=O)NNc3ccccc3)c(=O)n(-c3ccccc3)c2C1	52	-	-	-	-	-	-
NC(=S)Nc1cccc2cc3ccccc3cc12	98	-	-	-	-	-	-
CCOC(=O)C(C)On1c(-c2cccc(Cl)c2)nc2ccc([N+](=O)[O-])cc21 (stereo unspecified)	95	-	-	-	-	-	-
Fc1ccccc1Sc1ccccc1CNC1=NCCN1	99	-	-	-	-	.	-
Cc1ccc2cc3c(nc2c1)N(c1ccccc1)CC3	-	-	-	-	-	-	.
CCN(CC)S(=O)(=O)c1ccc(C(=O)OC2CCCCC2CN(C)C)cc1 (stereo unspecified)	-	-	-	-	-	-	.
Cc1ccc(S(=O)(=O)C(c2ccccc2)c2c(C)noc2C)cc1 (stereo unspecified)	61	-	-	-	-	-	-
CC(c1ccccc1C(O)(c1ccccc1)c1ccccc1)N(C)C (stereo unspecified)	99.3	-	-	-	-	-	-
COc1ccc(O[C@H]2C=C[C@@H](c3ccccc3)O[C@@H]2CO/N=C(\C)CCN2CCCCc3nc(C)c(C)cc32)cc1	84	-	-	-	+	-	-
COc1cc(NC(=O)CSc2cc(C)c3cc(C)cc(C)c3n2)c(C(=O)O)cc1OC	.	.	-	-	.	-	.
CC(=O)CSc1nnc(C(F)(F)F)n1C	.	.	-	-	.	-	.
c1ccc(Sc2cccc3ccccc23)c(CNC2=NCCN2)c1	99	-	-	-	-	-	-
CCC(C)Nc1nc2c(c(=O)n(C)c(=O)n2C)n1Cc1cccc(C)c1 (stereo unspecified)	83.2	-	-	-	-	-	-
Oc1cccc(C(O)CNCc2ccc(-c3ccccc3)cc2)c1 (stereo unspecified)	91	-	-	-	-	-	-
C[N+]1(C2CCC3CCCC2C3O)CCCC1 (stereo unspecified)	65	-	-	-	-	.	-
Cc1c(C(=O)O)oc2c1/C(=N\O)CCC2	53.6	-	-	-	-	-	-
NNC(=O)c1ccc(N2CCc3ccccc32)c([N+](=O)[O-])c1	-	-	-	-	-	-	.
Cc1cc(/C=C(/C#N)c2nc3ccccc3[nH]2)c(C)n1-c1cccc([N+](=O)[O-])c1	88	-	-	-	-	.	-
COc1ccccc1C1CC(c2c(-c3ccccc3)c3cc(Cl)ccc3[nH]c2=O)=NN1S(C)(=O)=O (stereo unspecified)	65.2	-	-	-	-	-	-
CCC[n+]1c(C)sc2c3c(ccc21)CCCC3	100	-	-	-	-	-	-
CSc1c2c(nc3ncnn13)CCC2	51.2	-	-	-	-	.	-
COc1ccc(OC)c(NC(=O)CC(NC(C)=O)c2ccccc2)c1 (stereo unspecified)	-	-	-	-	-	-	.
CC12CCCCN1CCCc1c2[nH]c2ccccc12 (stereo unspecified)	64	-	-	-	-	-	-
CCC(OC(=O)c1nsc(Cl)c1Cl)C(=O)NC(C)(C)CC (stereo unspecified)	-	-	-	-	-	-	.
CC(C)CN(C(=O)c1ccc(=O)n(C)n1)c1nc2ccccc2s1	57	-	-	-	-	-	-
SMILES	Lmaj promast	MT stabilize HCS	Dynein cargo inh	CHOP inhibitor	Autophagy mod	bCat nuc transl	Lmaj promast 1uM
OC(CC1CC12c1ccccc1-c1ncccc12)(c1ccccc1)c1ccccc1 (stereo unspecified)	69	-	-	-	-	-	-
O=C(Nc1ccc(C(=O)O)cc1)Nc1cccc([N+](=O)[O-])c1	-	-	-	-	-	-	.
Brc1ccc(-c2csc(-c3c[nH]c4ccccc34)n2)cc1	-	-	-	-	-	-	.
Fc1cnc(Cl)nc1N1CCN(c2ccccc2)CC1	.	.	-	-	.	-	.
CC(C)c1nc(NCc2ccccc2)c(C#N)c2c1CCCC2	-	-	-	-	-	-	.
CC(=O)c1ccc(/C=C/c2nc3ccccc3n2C)o1	.	.	-	-	.	-	.
CC(C)C1N(C(N)=S)N=CC1(C)C (stereo unspecified)	.	.	-	-	.	-	.
Cc1ccc([N+](=O)[O-])c(NC2OC(CO)C(O)C2O)c1 (stereo unspecified)	-	-	-	-	-	-	.
CCOc1ccc(NC(=O)NCc2cccnc2)cc1	-	-	-	-	-	-	.
COc1cc(NC(=O)c2cccc(Cl)c2)c(OC)cc1NC(=O)CN1CCCCC1	-	-	-	-	-	-	.
O=C(CSc1nc(-c2ccccc2)c(-c2ccccc2)[nH]1)NCc1ccco1	-	-	-	-	-	.	.
COc1ccc(C(=O)c2ccccc2)cc1	-	-	-	-	-	?	.
COCCCC/C(=N\OCCN)c1ccc(C(F)(F)F)cc1	80.2	-	-	-	-	-	-
COc1cccc(C(=O)N2CCN=C2SC)c1	-	-	-	-	-	-	.
Cc1cccc(OCC2=NS(=O)(=O)c3ccccc3N2)c1	-	-	-	-	-	-	.
CN1CCN(c2nc(N3CCN(c4ccccc4)CC3)ncc2F)CC1	65	-	-	-	-	-	-
COC(=O)c1cccc2c1-c1ccccc1/C2=N/O	70	-	-	87	-	-	-
Cc1ccc(S(=O)(=O)NCc2c(-c3ccccc3)noc2C)cc1	.	.	-	-	.	-	.
COc1cc2c(C#N)c(N3CCN(c4ccccc4OC)CC3)nc(N)c2c(N)n1	73	-	-	-	-	-	-
CC1(C)Cc2ccccc2-c2nnc(-c3ccc4ccccc4n3)n21	62.4	-	-	-	-	-	56.6
Cc1c(Cl)cccc1N/C(SCC(=O)N1CCCCCC1)=C(/C#N)c1nc2ccccc2s1	99.6	-	-	-	-	-	-
OCCNc1ncnc2c1c(-c1ccccc1)c(-c1ccccc1)n2Cc1ccco1	-	-	-	-	-	-	.
CC(C)(C)c1ccc(C(=O)NCCCN2CCN(CCCNC(=O)c3ccc(C(C)(C)C)cc3)CC2)cc1	100	-	-	-	-	-	-
